{"data": "Experimental data pooled from the literature", "target": "Ephrin type-B receptor 2 (EPHB2, Homo sapiens, UniProt P29323)", "One construct used (P29323 19-1055)": "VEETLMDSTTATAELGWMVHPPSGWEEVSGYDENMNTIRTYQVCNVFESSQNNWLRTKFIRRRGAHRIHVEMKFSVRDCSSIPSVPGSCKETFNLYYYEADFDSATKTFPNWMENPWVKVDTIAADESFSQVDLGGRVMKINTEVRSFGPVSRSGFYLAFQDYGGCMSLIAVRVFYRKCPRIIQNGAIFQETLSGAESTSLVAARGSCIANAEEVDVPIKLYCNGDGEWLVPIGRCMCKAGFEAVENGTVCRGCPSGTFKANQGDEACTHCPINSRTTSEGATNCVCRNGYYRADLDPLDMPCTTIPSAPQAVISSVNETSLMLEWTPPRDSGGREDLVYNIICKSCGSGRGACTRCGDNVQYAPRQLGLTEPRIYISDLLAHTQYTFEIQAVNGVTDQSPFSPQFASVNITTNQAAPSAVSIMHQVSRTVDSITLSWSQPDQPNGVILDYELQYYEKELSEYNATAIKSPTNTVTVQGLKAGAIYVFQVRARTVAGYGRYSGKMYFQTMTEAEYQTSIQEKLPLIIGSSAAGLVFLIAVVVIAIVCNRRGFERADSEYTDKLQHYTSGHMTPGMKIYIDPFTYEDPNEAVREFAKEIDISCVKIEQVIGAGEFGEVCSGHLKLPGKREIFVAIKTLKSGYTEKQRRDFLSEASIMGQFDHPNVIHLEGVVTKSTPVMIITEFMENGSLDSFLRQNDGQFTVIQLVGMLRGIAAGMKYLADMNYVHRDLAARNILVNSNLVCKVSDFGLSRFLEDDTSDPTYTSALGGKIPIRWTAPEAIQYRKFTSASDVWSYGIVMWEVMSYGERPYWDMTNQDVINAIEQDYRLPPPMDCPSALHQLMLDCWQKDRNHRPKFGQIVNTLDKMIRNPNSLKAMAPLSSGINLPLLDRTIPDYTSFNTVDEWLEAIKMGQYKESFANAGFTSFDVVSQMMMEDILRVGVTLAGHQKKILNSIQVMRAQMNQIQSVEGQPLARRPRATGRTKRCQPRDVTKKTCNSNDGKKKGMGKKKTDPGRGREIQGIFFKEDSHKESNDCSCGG", "note": "Each line is one published result; the experiments were not run side by side."}
{"effect on": "binding", "concentration": "1 µM", "remaining binding": "100%", "Compound": "N[C@H]1CCN(c2nccc(-c3cnn4ncccc34)n2)C1"}
{"effect on": "binding", "technique": "competition with immobilised ligand", "concentration": "1 µM", "remaining binding": "98%", "Compound": "O=C(NCC1CCOCC1)c1n[nH]cc1NC(=O)c1c(F)cccc1F"}
{"effect on": "binding", "concentration": "1 µM", "remaining binding": "100%", "Compound": "c1cnn2ncc(-c3ccnc(N4CCC45COC5)n3)c2c1"}
{"effect on": "cell-free assay", "technique": "competition with immobilised ligand", "concentration": "5 µM", "remaining binding": "99%", "Compound": "COc1ncc2cc3ccccc3nc2c1C#N"}
{"effect on": "cell-free assay", "technique": "competition with immobilised ligand", "concentration": "1 µM", "remaining binding": "100%", "Compound": "O=C(NC[C@@H]1[C@H]2CN(C(=O)OCc3cc(C(F)(F)F)cc(C(F)(F)F)c3)C[C@@H]12)c1ccc2[nH]nnc2c1"}
{"effect on": "binding", "technique": "competition with immobilised ligand", "concentration": "1 µM", "remaining binding": "96%", "Compound": "CNC(=O)[C@@H]1CC[C@@H](n2c(-c3ccc4cnccc4c3)nc3ccc(C(=O)NCc4cccc(C(N)=O)c4)cc32)C1"}
{"effect on": "binding", "concentration": "1 µM", "remaining binding": "100%", "Compound": "CN(C)c1ncc(F)c(-c2cnn3ncccc23)n1"}
{"effect on": "binding", "technique": "competition with immobilised ligand", "concentration": "1 µM", "remaining binding": "88%", "Compound": "O=C(c1ccc(Nc2ncc(Cl)c(-c3ccc(Cl)s3)n2)cc1)N1CCC(N2CCCC2)CC1"}
{"effect on": "cell-free assay", "technique": "competition with immobilised ligand", "concentration": "1 µM", "remaining binding": "76%", "Compound": "CO[C@@H](C)c1c(Nc2ccc([C@H](N(C)C(=O)C3CCS(=O)(=O)CC3)C(F)(F)F)cc2)cnc2cc(Cl)nn12"}
{"effect on": "binding", "technique": "competition with immobilised ligand", "concentration": "1 µM", "remaining binding": "100%", "Compound": "O=C(c1ccc(Nc2nccc(-c3cc4ccccc4s3)n2)cc1)N1CCC(N2CCCC2)CC1"}
{"effect on": "binding", "concentration": "1 µM", "remaining binding": "100%", "Compound": "COc1ccnn2ncc(-c3ccnc(N(C)C)n3)c12"}
{"effect on": "cell-free assay", "technique": "competition with immobilised ligand", "concentration": "1 µM", "remaining binding": "100%", "Compound": "O=C(O)[C@H]1[C@H](Cn2nnc3ccccc3c2=O)CC[C@@H]1C(=O)c1ccc(OCCC2CCOCC2)cc1"}
{"effect on": "binding", "technique": "competition with immobilised ligand", "concentration": "1 µM", "remaining binding": "99%", "Compound": "COc1cnc(Nc2cccc(S(N)(=O)=O)c2)nc1N1CCN(c2ccccc2)C(=O)C1"}
{"effect on": "cell-free assay", "technique": "competition with immobilised ligand", "concentration": "1 µM", "remaining binding": "92%", "Compound": "CS(=O)(=O)NCC[C@H](NC(=O)c1cncc2c1cnn2-c1ccc(F)cc1)c1ccnc(S(C)(=O)=O)c1"}
{"effect on": "binding", "concentration": "1 µM", "remaining binding": "0%", "Compound": "C[C@H]1CCN(c2nccc(-c3cnn4ncccc34)n2)C1"}
{"effect on": "binding", "technique": "competition with immobilised ligand", "concentration": "1 µM", "remaining binding": "65%", "Compound": "Cc1cnc(Nc2ccc(C(=O)N3CCC(N4CCCC4)CC3)cc2)nc1-c1cc2ccccc2s1"}
{"effect on": "binding", "technique": "competition with immobilised ligand", "concentration": "10 µM", "remaining binding": "90%", "Compound": "c1cncc(-c2cccc(Nc3nccc(NC4CCCCC4)n3)c2)c1"}
{"effect on": "binding", "concentration": "1 µM", "remaining binding": "100%", "Compound": "CN(c1nccc(-c2cnn3ncccc23)n1)C1CC1"}
{"effect on": "cell-free assay", "technique": "competition with immobilised ligand", "concentration": "1 µM", "remaining binding": "75%", "Compound": "CO[C@H]1CC[C@H](CNc2ccc(S(=O)(=O)NC(=O)c3ccc(N4CCN(CC5=C(c6ccc(Cl)cc6)CC(C)(C)CC5)CC4)cc3Oc3cnc4[nH]ccc4c3)cc2[N+](=O)[O-])CC1"}
